Source: PubChem BioAssay (several laboratories)
GAA850 FXN act – frataxin GAA850 promoter activation; HEK293 lucGAA850 FXN promoter luciferase reporter, 24 h; percent of 10 µM SAHA response; activation, % at 6 µM; 360,000 compounds, 0.56% hits; AID 540364;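 active means activation above the average of all compounds screened plus 3 SD, cutoff fixed separately per campaign, cut at about 7.5% in these data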
T cell HTS – T cell immune modulation candidate; response (vesicle binding), % at 7 µM; AID 2052; 330,000 compounds, 0.068% hits; 2C CD8+ T cell-vesicle binding, flow cytometry; active compounds read low;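 active means response, share of CD8 T cells binding vesicles, and their 90th percentile fluorescence all below set limits, cut at about 80% in these data, passing the limit was not always enough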;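 further: values below 100% mean blocked vesicle binding to the CD8+ T cells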
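Read-out – percent CD8+ FL2 mean versus row control · System – murine 2C transgenic CD8+ T lymphocytes · Times – 1.5 h cell–vesicle binding at 37 °C, then 20 min icy labelling · Control set – naked vesicles low, QL9 vesicles with vehicle high · Detection – cytometric PE anti-B7-1 and Alexa647 anti-CD8 signals after 1% paraformaldehyde fixation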
NR2E3 ag-1 – human photoreceptor-specific nuclear receptor agonism; Q9Y5X4; CHO-S Gal4-NCOR/VP16-NR2E3 two-hybrid, luciferase; inhibition of corepressor binding, % at 3.98 µM; 360,000 compounds, 0.35% hits; AID 602229;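 active means inhibition above the mean of all tested compounds plus 3 SD, cut at about 70% in these data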;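 further: higher means lower luciferase signal from less NR2E3 corepressor binding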
Target sequence (Q9Y5X4 whole entry, looked up, the tested form may be a part): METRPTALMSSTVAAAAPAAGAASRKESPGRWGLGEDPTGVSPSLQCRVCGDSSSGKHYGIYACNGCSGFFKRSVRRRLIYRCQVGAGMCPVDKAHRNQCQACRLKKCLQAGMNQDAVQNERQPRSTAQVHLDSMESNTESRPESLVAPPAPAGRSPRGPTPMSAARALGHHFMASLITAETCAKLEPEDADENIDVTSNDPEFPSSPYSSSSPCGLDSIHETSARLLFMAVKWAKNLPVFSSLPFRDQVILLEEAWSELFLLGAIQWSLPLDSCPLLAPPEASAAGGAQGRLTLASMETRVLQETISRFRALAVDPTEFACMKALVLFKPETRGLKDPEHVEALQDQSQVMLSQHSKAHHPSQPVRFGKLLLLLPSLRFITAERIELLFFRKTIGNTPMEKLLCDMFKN
NR2E3 ag-2 – NR2E3 (human) agonism; Q9Y5X4; GST-NR2E3/biotin-RetCOR TR-FRET, 1536-well; inhibition of corepressor binding, % at 4.78 µM; 320,000 compounds, 0.12% hits;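 active means percent inhibition above the cutoff of mean plus 3 SD of all tested compounds, set per screening campaign, cut at about 20% in these data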
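System: GST-tagged NR2E3 plus biotinylated RetCOR corepressor; Amount: 1.35 nM GST-tagged NR2E3 final; Dosing: single nominal compound dose of 4.8 µM; Schedule: 5 h incubation at 4 °C; Technique: TR-FRET with europium anti-GST and streptavidin-D2, 340 nm excitation; Controls: biotin wells as high control, 0.6% DMSO wells as low control.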
Myeloid diff MLP – compounds promoting myeloid differentiation | ER-HoxA9 myeloid progenitors, lysozyme-GFP differentiation, flow cytometry | calls only at 10 µM | 360,000 compounds, 1% hits;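 active means normalized GFP-positive differentiation at or above the plate's own cutoff, the solvent-only control mean plus 3 SD; inconclusive means no clear call, values can overlap the other calls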;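 further: cells exposed to compound for four days before flow analysis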
NR2E3 ag conf – NR2E3 agonism confirmed in two-hybrid assay; shares compounds with NR2E3 ag-1; CHO-S mammalian two-hybrid NR2E3-NCOR, luciferase luminescence; inhibition, % at 3.98 µM; 2,300 compounds, 51% hits;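 active means average inhibition above a cutoff equal to the mean inhibition of all tested compounds plus one SD, cut at about 70% in these data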
GAL4-VP16 luc – counter-screen for NR2E3 agonists: GAL4-VP16 reporter inhibitors. shares compounds with NR2E3 ag-1. CHO-S GAL4-VP16 luciferase reporter, luminescence. inhibition, % at 3.98 µM. 2,300 compounds, 29% hits. AID 624379;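 active means mean inhibition above a cutoff equal to the average over all tested compounds plus one standard deviation, cut at about 70% in these data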;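 further: luciferase from a UAS reporter driven by GAL4-VP16 transactivation; higher means less reporter light so more repression of VP16 activity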
A number is an active result; 0 = inactive; ? = inconclusive; - = no result shown; + = active, no number. The list is not random: actives were taken first. Their share in the collection is about 2%.

SMILES | GAA850 FXN act | T cell HTS | NR2E3 ag-1 | NR2E3 ag-2 | Myeloid diff MLP | NR2E3 ag conf | GAL4-VP16 luc
CCCOc1ccc(/C(O)=C2/C(=O)C(=O)N(CCOC)C2c2cccnc2)cc1 (configuration not stated) | - | 0 | - | 0 | - | - | -
CCCCCCN1C[C@H](O)[C@@H](n2cc(-c3ccc(F)cc3)nn2)C[C@@H]1c1ccccc1 | 0 | - | 0 | - | 0 | - | -
Nc1ncnc2c(C3OC(CO)C(O)C3O)c[nH]c12 (configuration not stated) | 0 | - | 102.9 | - | ? | 100.6 | 99.4
COc1ccc(C(=O)COc2ccc(C(C)=O)cc2OC)cc1OC | 0 | - | 0 | - | 0 | - | -
CC1(c2ccc3c(c2)OCCO3)NC(=O)N(CC(=O)Nc2ccccc2)C1=O (configuration not stated) | 0 | 0 | 0 | 0 | 0 | - | -
CN1/C(=C\C(=O)c2ccco2)C(C)(C)c2ccccc21 | 0 | - | 0 | 0 | ? | - | -
COc1ccc(NS(=O)(=O)c2ccc(NC(=O)C3CC3)cc2)cc1 | 0 | 0 | 0 | 0 | - | 0 | 0
COc1ccc(NC2CCCN(C(=O)CCCn3cncn3)C2)cc1OC (configuration not stated) | 0 | 0 | 0 | 0 | 0 | - | -
Cc1ccc(Nc2nc(N)c([N+](=O)[O-])c(N3CCOCC3)n2)cc1C | 0 | 0 | 0 | 0 | - | 0 | 0
Cc1cc(S(=O)(=O)NCc2ccncc2)c(C)cc1Br | 0 | 0 | 101.1 | 0 | 0 | 93.8 | 81.7
O=C(NCCc1ccccc1F)c1ccc2c(c1)OCCO2 | 0 | 0 | 72.2 | 0 | 0 | 0 | 0
Cc1ccc(S(=O)(=O)N2[C@@H](c3ccc(Cl)c(Cl)c3)C(C(=O)O)=C[C@H]2C(C)(C)C)cc1 | 0 | 0 | 0 | - | 0 | 0 | 0
O=C1CN(S(=O)(=O)c2cccc(Br)c2)CCN1 | 0 | 0 | 0 | - | 0 | - | -
NC(=O)CC(NC(=O)c1ccc(Br)cc1)c1ccc(N2CCCCCC2)c([N+](=O)[O-])c1 (configuration not stated) | 0 | 0 | 0 | 0 | 0 | 0 | 0
O=C(COC(=O)c1cnccn1)Nc1ccccc1-c1ccccc1 | 0 | 0 | 0 | 0 | 0 | - | -
O=C(/C=C/c1ccco1)Nc1ccc(-c2nc3ccccc3[nH]2)cc1 | 0 | 0 | 0 | 0 | 0 | - | -
O=C(Nc1cccc(C(F)(F)F)c1)N1CCC(c2nc(-c3ccc(F)cc3)no2)CC1 | 0 | - | 0 | 0 | 0 | 0 | 0
O=C(NNc1ccnc2cc(Cl)ccc12)C1CCCCC1 | 0 | 0 | 0 | 0 | 0 | 97.3 | 86.5
O=C(O)C1C2C=CC(C2)C1C(=O)Nc1ccc2c(c1)OCCO2 (configuration not stated) | 0 | 0 | 0 | 0 | 0 | 0 | 0
CCN(C[C@H]1N[C@@](Cc2ccccc2)(C(=O)OC)[C@H]2C(=O)N(Cc3ccccc3)C(=O)[C@@H]12)C(=O)Nc1ccc(C)cc1 | 0 | 0 | 0 | - | 0 | - | -
COc1cc([N+](=O)[O-])c2nccnc2c1 | 0 | 0 | 0 | 0 | 0 | - | -
CCCCC[C@@H]1C=C(C(=O)O)[C@H](c2ccc(CC)cc2)N1S(=O)(=O)c1ccc(C)cc1 | 0 | 0 | 0 | - | 0 | 0 | 0
COc1ccc(CCNc2nc(-c3ccccn3)cs2)cc1OC | 0 | 0 | 0 | 0 | 0 | 0 | 0
O=[N+]([O-])c1ccc(N=Nc2ncc[nH]2)cc1 | 0 | 0 | 0 | - | ? | - | -
O=S(=O)(Nc1nc2ccccc2nc1Nc1cccc(S(=O)(=O)N2CCCCC2)c1)c1ccccc1 | 0 | 0 | 0 | 0 | 0 | - | -
SMILES | GAA850 FXN act | T cell HTS | NR2E3 ag-1 | NR2E3 ag-2 | Myeloid diff MLP | NR2E3 ag conf | GAL4-VP16 luc
Cc1cccc(CCNS(=O)(=O)c2ccc3c(c2)NC(=O)C(C)S3)c1 (configuration not stated) | 0 | 0 | 0 | 0 | 0 | 0 | 0
COc1ccc(CCNc2nc(-c3ccncc3)cs2)cc1OC | 0 | 0 | 0 | 0 | 0 | - | -
CCOc1ccc(S(=O)(=O)NCc2ccncc2)cc1 | 0 | 0 | 92.0 | 0 | 0 | 95.4 | 90.0
CC1Cc2ccccc2N1C(=O)CN1CCC(n2nnc3cc(C(F)(F)F)ccc32)CC1 (configuration not stated) | 0 | 0 | 0 | 0 | 0 | 0 | 0
COc1cccc(N2CCN(c3ncnc4c3[nH]c3ccc(F)cc34)CC2C)c1 (configuration not stated) | 0 | 0 | 108.6 | 0 | ? | 100.8 | 99.9
CCOc1ccc(NS(=O)(=O)c2ccc(C(=O)N3CCCCCC3)cc2)cc1 | 0 | 0 | 73.2 | 0 | 0 | 0 | 0
COc1ccc(S(=O)(=O)N2Cc3ccccc3CC2C(=O)Nc2nccs2)cc1 (configuration not stated) | 0 | 0 | 0 | 0 | 0 | - | -
Cc1cccnc1Nc1nc(-c2ccccn2)cs1 | 0 | 0 | 77.2 | 0 | ? | 99.8 | 0
CCN(CC)C(=O)c1cccc(-c2csc(C(O)c3cccc(Cl)c3)n2)c1 (configuration not stated) | 0 | - | 0 | - | 0 | - | -
Cc1ccc(S(=O)(=O)N2CCN(C(=O)COC(=O)CSc3cc(C)ccc3C)CC2)c(C)c1 | 0 | 0 | 0 | 0 | 0 | - | -
CCCCOc1ccc(S(=O)(=O)Nc2ccc(NC(C)=O)cc2)cc1 | 0 | 0 | 70.2 | 0 | + | 0 | 0
CC(=O)c1c(C)[nH]c(C(=O)OCc2cccc(C)c2)c1C | 0 | 0 | 0 | 0 | 0 | 0 | 0
COc1ccc2cc(S(=O)(=O)NCc3cccnc3)ccc2c1 | 0 | 0 | 0 | 0 | 0 | 0 | 0
CCCc1cc(C(=O)Nc2ccc(CC)cc2)no1 | 0 | 0 | 0 | 0 | 0 | - | -
O=C(CCn1c(=O)sc2ccccc21)Nc1ccon1 | 0 | 0 | 0 | 0 | 0 | - | -
Cc1ccc(S(=O)(=O)NCc2ccncc2)cc1 | 0 | 0 | 74.1 | 0 | 0 | 71.5 | 0
CC(=O)NNC(=O)c1[nH]c2ccc(Br)cc2c1-c1ccccc1 | 0 | 0 | 0 | - | 0 | - | -
CC(C)(NO)/C(=N/O)c1ccc(Br)cc1 | 0 | 0 | 0 | 0 | 0 | 0 | 0
Cc1cc(/C=c2/sc3nc4ccccc4n3c2=O)c(C)n1-c1ccccn1 | 0 | 0 | 79.9 | 0 | 0 | 84.4 | 74.8
Cc1cccc(C)c1NC(=O)C1(C)CCC(=O)N1C1CCN(Cc2ccccc2)CC1 (configuration not stated) | - | - | 0 | - | 0 | - | -
CC1=C(C(=O)Nc2ccccc2C(=O)N2CCN(c3ccccc3)CC2)SCCO1 | 0 | - | 0 | - | 0 | - | -
Cc1ccc(NC(=O)C2CCN(S(=O)(=O)c3ccc4c(c3)NC(=O)C(C)S4)CC2)cc1Cl (configuration not stated) | 0 | 0 | 105.3 | 0 | - | 98.0 | 84.8
C=CCn1c(Cc2cccs2)nnc1SCC(=O)NC1CC1 | 0 | 0 | 0 | 0 | 0 | - | -
CCOC(=O)N1CCN(C(=O)c2ccc(S(=O)(=O)Nc3ccc(C)cc3)cc2)CC1 | 0 | 0 | 0 | - | 0 | 81.0 | 0
Cc1ccc(NC(=O)c2ccccc2NS(=O)(=O)c2ccc(Cl)s2)cc1S(=O)(=O)N1CCOCC1 | 0 | 0 | 89.8 | 0 | 0 | 99.0 | 78.0
